Legend:
[1] = system: Human alphaherpesvirus 2; experiment: Antiviral activity against Herpes simplex virus 2 isolate 25 harboring I101S mutations in thymidine kinase and D785N, V544A mutations in DNA polymerase infected in african green monkey Vero cells by plaque reduction assay; type: functional, organism-based; settings: Human alphaherpesvirus 2, isolate 25, Vero
Method in brief: (§1)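 EC50 by plaque reduction assay in Vero cells against acyclovir and foscarnet. Vero cells grown in RPMI 1640 with 2% fetal bovine serum, 2 mM glutamine, 20 μg/ml vancomycin and 20 μg/ml amikacin. KOS (HSV-1) and gHSV2 (HSV-2) run as susceptible controls in each assay. […] HSV type confirmed by immunofluorescence with type-specific monoclonal antibodies.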

[2] = system: Human alphaherpesvirus 2; experiment: Antiviral activity against Herpes simplex virus 2 isolate 18 harboring A27T, G39E, N78D, -1C 556 = Stop 263, S29A mutations in thymidine kinase and A9T, P15S, L60P, E678G, del, DD676-677 mutations in DNA polymerase infected in african green monkey Vero cells by plaque reduction assay; type: functional, organism-based; settings: Human alphaherpesvirus 2, isolate 18, Vero; method in brief: as §1
[3] = system: Human alphaherpesvirus 2; experiment: Antiviral activity against Herpes simplex virus 2 isolate 22 harboring G39E, N78D, L140F, +1G 439-440 = Stop 229 mutations in thymidine kinase and A9T, P15S, L60P, E678G, Y823C mutations in DNA polymerase infected in african green monkey Vero cells by plaque reduction assay; type: functional, organism-based; settings: Human alphaherpesvirus 2, isolate 22, Vero; method in brief: as §1
[4] = system: Human alphaherpesvirus 2; experiment: Antiviral activity against Herpes simplex virus 2 isolate 15 harboring R221H mutations in thymidine kinase and A9T, P15S, L60P mutations in DNA polymerase infected in african green monkey Vero cells by plaque reduction assay; type: functional, organism-based; settings: Human alphaherpesvirus 2, isolate 15, Vero; method in brief: as §1
[5] = system: Human alphaherpesvirus 1; experiment: Antiviral activity against Herpes simplex virus 1 isolate 3 harboring N23S, K36E, R89Q, A265T, Y53D mutations in thymidine kinase and S33G, A330R, V905M, E1005K mutations in DNA polymerase infected in african green monkey Vero cells by plaque reduction assay; type: functional, organism-based; settings: Human alphaherpesvirus 1, isolate 3, Vero; method in brief: as §1
[6] = system: Human alphaherpesvirus 1; experiment: Antiviral activity against Herpes simplex virus 1 isolate 11 harboring N23S, K36E, G251C, A265T, P268T, R176W mutations in thymidine kinase and S33G, A330R, P1124H, T1208A, S724N, V117L, L267M mutations in DNA polymerase infected in african green monkey Vero cells by plaque reduction assay; type: functional, organism-based; settings: Human alphaherpesvirus 1, isolate 11, Vero; method in brief: as §1
[7] = system: Human alphaherpesvirus 2; experiment: Antiviral activity against Herpes simplex virus 2 isolate 23 harboring G39E, N78D, L140F, +1G 439-440 = Stop 229 mutations in thymidine kinase and A9T, P15S, L60P, I291V mutations in DNA polymerase infected in african green monkey Vero cells by plaque reduction assay; type: functional, organism-based; settings: Human alphaherpesvirus 2, isolate 23, Vero; method in brief: as §1
[8] = system: Human alphaherpesvirus 1; experiment: Antiviral activity against Herpes simplex virus 1 isolate 7 harboring N23S, K36E, R89Q, +1C 464-465 = Stop 228 mutations in thymidine kinase and S33G, A330R, P1124H, T1208A, A870G mutations in DNA polymerase infected in african green monkey Vero cells by plaque reduction assay; type: functional, organism-based; settings: Human alphaherpesvirus 1, isolate 7, Vero; method in brief: as §1
[9] = system: Human alphaherpesvirus 1; experiment: Antiviral activity against Herpes simplex virus 1 isolate 9 harboring N23S, K36E, R89Q, +1G 437-438 = Stop 228 mutations in thymidine kinase and S33G, A330R, V905M, A1203T, T1208A mutations in DNA polymerase infected in african green monkey Vero cells by plaque reduction assay; type: functional, organism-based; settings: Human alphaherpesvirus 1, isolate 9, Vero; method in brief: as §1
[10] = system: Human alphaherpesvirus 2; experiment: Antiviral activity against Herpes simplex virus 2 isolate 21 harboring G39E, N78D, L140F, -1C 452 = Stop 183 mutations in thymidine kinase and P15S, L60P, E678G mutations in DNA polymerase infected in african green monkey Vero cells by plaque reduction assay; type: functional, organism-based; settings: Human alphaherpesvirus 2, isolate 21, Vero; method in brief: as §1
[11] = system: Human alphaherpesvirus 2; experiment: Antiviral activity against Herpes simplex virus 2 isolate 13 harboring, M183I mutations in thymidine kinase and A9T, P15S, R41H, L60P, E139K, A232T mutations in DNA polymerase infected in african green monkey Vero cells by plaque reduction assay; type: functional, organism-based; settings: Human alphaherpesvirus 2, isolate 13, Vero; method in brief: as §1
[12] = system: Human alphaherpesvirus 2; experiment: Antiviral activity against Herpes simplex virus 2 isolate 24 harboring G39E, -1G 440 = Stop 229 mutations in thymidine kinase and A9T, P15S, L60P, E139K, H837R mutations in DNA polymerase infected in african green monkey Vero cells by plaque reduction assay; type: functional, organism-based; settings: Human alphaherpesvirus 2, isolate 24, Vero; method in brief: as §1
[13] = system: Human alphaherpesvirus 1; experiment: Antiviral activity against Herpes simplex virus 1 isolate 1 harboring C6G N23S K36E L42P G240E A265T and A207P mutations in thymidine kinase and S33G, A330R, N425T, V905M mutations in DNA polymerase infected in african green monkey Vero cells by plaque reduction assay; type: functional, organism-based; settings: Human alphaherpesvirus 1, isolate 1, Vero; method in brief: as §1
[14] = system: Human alphaherpesvirus 2; experiment: Antiviral activity against Herpes simplex virus 2 isolate 16 harboring D137Stop mutations in thymidine kinase and A9T, P15S, L60P mutations in DNA polymerase infected in african green monkey Vero cells by plaque reduction assay; type: functional, organism-based; settings: Human alphaherpesvirus 2, isolate 16, Vero; method in brief: as §1
[15] = system: Human alphaherpesvirus 1; experiment: Antiviral activity against Herpes simplex virus 1 isolate 6 harboring N23S, K36E, R89Q, +1G 437-438 = Stop 225 mutations in thymidine kinase and S33G, A330R, A646T, S1123L, P1124H, T1208A, R1229I mutations in DNA polymerase infected in african green monkey Vero cells by plaque reduction assay; type: functional, organism-based; settings: Human alphaherpesvirus 1, isolate 6, Vero; method in brief: as §1
[16] = system: Human alphaherpesvirus 1; experiment: Antiviral activity against Herpes simplex virus 1 isolate 5 harboring N23S, K36E, A192V, G251C, A265T, V267L, P268T, -1G 856 = frameshift mutations in thymidine kinase and A330R, V905M, T1208A, H98Y mutations in DNA polymerase infected in african green monkey Vero cells by plaque reduction assay; type: functional, organism-based; settings: Human alphaherpesvirus 1, isolate 5, Vero; method in brief: as §1
[17] = system: Human alphaherpesvirus 2; experiment: Antiviral activity against Herpes simplex virus 2 isolate 12 harboring G39E, N78D, L140F, S66P, A72S mutations in thymidine kinase and A9T, P15S, L60P mutations in DNA polymerase infected in african green monkey Vero cells by plaque reduction assay; type: functional, organism-based; settings: Human alphaherpesvirus 2, isolate 12, Vero; method in brief: as §1
[18] = system: Human alphaherpesvirus 2; experiment: Antiviral activity against Herpes simplex virus 2 isolate 14 harboring G39E, N78D, M70R mutations in thymidine kinase and A724V mutations in DNA polymerase infected in african green monkey Vero cells by plaque reduction assay; type: functional, organism-based; settings: Human alphaherpesvirus 2, isolate 14, Vero; method in brief: as §1
[19] = system: Human alphaherpesvirus 2; experiment: Antiviral activity against Herpes simplex virus 2 isolate 19 harboring G39E, +2G 439-440 = Stop 184 mutations in thymidine kinase and A9T, P15S, L60P, del, DGDE683-686 mutations in DNA polymerase infected in african green monkey Vero cells by plaque reduction assay; type: functional, organism-based; settings: Human alphaherpesvirus 2, isolate 19, Vero; method in brief: as §1
[20] = system: Human alphaherpesvirus 2; experiment: Antiviral activity against Herpes simplex virus 2 isolate 20 harboring G39E, -1C 467 = Stop 183 mutations in thymidine kinase and A9T, P15S, L60P, E139K, T801P mutations in DNA polymerase infected in african green monkey Vero cells by plaque reduction assay; type: functional, organism-based; settings: Human alphaherpesvirus 2, isolate 20, Vero; method in brief: as §1
[21] = system: Human alphaherpesvirus 1; experiment: Antiviral activity against Herpes simplex virus 1 isolate 2 harboring C6G, N23S, K36E, R41H, A192V, A265T, L170P mutations in thymidine kinase and S33G, A330R, V905M, T1208A mutations in DNA polymerase infected in african green monkey Vero cells by plaque reduction assay; settings: Human alphaherpesvirus 1, isolate 2, Vero
[22] = system: Human alphaherpesvirus 1; experiment: Antiviral activity against Herpes simplex virus 1 isolate 8 harboring N23S, K36E, R89Q, +1G 437-438 = Stop 228 mutations in thymidine kinase and A330R, P875S, V905M, P1124H, T1208A mutations in DNA polymerase infected in african green monkey Vero cells by plaque reduction assay; type: functional, organism-based; settings: Human alphaherpesvirus 1, isolate 8, Vero; method in brief: as §1
[23] = system: Human alphaherpesvirus 2; experiment: Antiviral activity against Herpes simplex virus 2 isolate 17 harboring G39E, N78D Q222Stop mutations in thymidine kinase and A9T, P15S, L60P, T801P mutations in DNA polymerase infected in african green monkey Vero cells by plaque reduction assay; type: functional, organism-based; settings: Human alphaherpesvirus 2, isolate 17, Vero; method in brief: as §1
[24] = system: Human alphaherpesvirus 1; experiment: Antiviral activity against Herpes simplex virus 1 isolate 10 harboring N23S, K36E, R89Q, A265T C336Y mutations in thymidine kinase and S33G, A330R, V905M mutations in DNA polymerase infected in african green monkey Vero cells by plaque reduction assay; type: functional, organism-based; settings: Human alphaherpesvirus 1, isolate 10, Vero; method in brief: as §1
[25] = system: Human alphaherpesvirus 1; experiment: Antiviral activity against Herpes simplex virus 1 isolate 4 harboring N23S, K36E -1C 553 = frameshift mutations in thymidine kinase and S33G, A330R, A899V, L1188F mutations in DNA polymerase infected in african green monkey Vero cells by plaque reduction assay; type: functional, organism-based; settings: Human alphaherpesvirus 1, isolate 4, Vero; method in brief: as §1

Structure (SMILES)	EC50 [1] [µM]	EC50 [2] [µM]	EC50 [3] [µM]	EC50 [4] [µM]	EC50 [5] [µM]	EC50 [6] [µM]	EC50 [7] [µM]	EC50 [8] [µM]	EC50 [9] [µM]	EC50 [10] [µM]	EC50 [11] [µM]	EC50 [12] [µM]	EC50 [13] [µM]	EC50 [14] [µM]	EC50 [15] [µM]	EC50 [16] [µM]	EC50 [17] [µM]	EC50 [18] [µM]	EC50 [19] [µM]	EC50 [20] [µM]	also measured
Nc1nc2c(ncn2COCCO)c(=O)[nH]1 [ACYCLOVIR]	42	18	> 50	11	35	> 50	> 50	31	> 50	> 50	33	> 50	> 50	> 50	26	16	43	24	> 50	> 50	EC50 [21]: 11 µM; EC50 [22]: 10 µM; EC50 [23]: > 50 µM; EC50 [24]: 22 µM; EC50 [25]: 16 µM
O=C(O)P(=O)(O)O [FOSCARNET]	145	< 66	76	99	< 66	644	< 66	< 66	106	89	< 66	< 66	< 66	< 66	< 66	< 66	< 66	92	< 66	< 66	EC50 [21]: < 66 µM; EC50 [22]: < 66 µM; EC50 [23]: < 66 µM; EC50 [24]: < 66 µM; EC50 [25]: < 66 µM

Reference: ChEMBL document CHEMBL1671752, “Genotypic characterization of UL23 thymidine kinase and UL30 DNA polymerase of clinical isolates of herpes simplex virus: natural polymorphism and mutations associated with resistance to antivirals” (Antimicrob Agents Chemother, 2010)
